Measured values reported in ChEMBL document CHEMBL1136869, “2-Cyclohexylcarbonylbenzimidazoles as potent, orally available and brain-penetrable opioid receptor-like 1 (ORL1) antagonists” (Bioorg Med Chem Lett, 2009).
One block for each compound: values may come before it. The source made the active and inactive calls. The calls are words filed in the database; no cut-off is given here.

Key:
[1] = Drug level in mouse plasma at 30 mg/kg, po after 1 hr; type: ADME, organism-based; design: dose 30 mg/kg, route oral
Brain [2] = experiment: Drug level in mouse brain at 30 mg/kg, po after 1 hr; type: ADME, organism-based; design: dose 30 mg/kg, route oral; conditions: in vivo
[3] = Ratio of drug level in mouse brain to plasma at 30 mg/kg, po after 1 hr; type: ADME, organism-based; design: dose 30 mg/kg, route oral
[4] = Ratio of drug level in brain to plasma of mouse at 3 mg/kg, sc after 30 mins; type: ADME, organism-based; design: dose 3 mg/kg, route subcutaneous
Method in brief: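 Mice dosed subcutaneously at 3 mg/kg; brain and plasma sampled 30 min after dosing. Brain level measured as nmol/g tissue alongside plasma concentration; value is the brain-to-plasma (b/p) ratio of these two levels.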

Nociceptin receptor [5] = biological target: T1, Nociceptin receptor (Homo sapiens, UniProt P41146); experiment: Antagonist activity against ORL1 receptor by [S35]GTPgammaS binding; type: functional
[6] = biological target: Voltage-gated inwardly rectifying potassium channel KCNH2 (Homo sapiens, UniProt Q12809); experiment: Displacement of [35S]MK499 from human ERG expressed in HEK293 cells
[7] = Distribution coefficient, log D at pH 7.4 by shake flask method; type: physicochemical; conditions: octanol/water
[8] = Metabolic stability in human liver microsomes assessed as parent compound remaining at 1 uM after 30 mins; type: ADME, Microsome; conditions: read-out: Stability
Mu-type opioid receptor = Mu-type opioid receptor (Homo sapiens, UniProt P35372); experiment: Displacement of [3H]diprenorphin from human mu opioid receptor expressed in CHO cells; type: cell-based
Method in brief: (§1)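 Radioligand displacement in CHO cells stably expressing cloned human opioid receptors: [3H]diprenorphin for mu and [3H]U69593 for kappa. IC50 values were reported.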

[9] = biological target: Kappa-type opioid receptor (Homo sapiens, UniProt P41145); experiment: Displacement of [3H]U69593 from human kappa opioid receptor expressed in CHO cells; type: cell-based; method in brief: as §1
[10] = Oral bioavailability in rat at 3 mg/kg; type: ADME, organism-based; conditions: in vivo
[11] = Half life in rat at 3 mg/kg, po and 1 mg/kg, iv; type: ADME, organism-based; conditions: in vivo
[12] = Clearance in rat at 3 mg/kg, po and 1 mg/kg, iv; type: ADME, organism-based; conditions: in vivo
[13] = Oral bioavailability in dog at 3 mg/kg; type: ADME, organism-based, Canis lupus familiaris; conditions: in vivo
[14] = Half life in dog at 3 mg/kg, po and 1 mg/kg, iv; type: ADME, organism-based, Canis lupus familiaris; conditions: in vivo
[15] = Clearance in dog at 3 mg/kg, po and 1 mg/kg, iv; type: ADME, organism-based, Canis lupus familiaris; conditions: in vivo
[16] = Oral bioavailability in monkey at 3 mg/kg; type: ADME, organism-based, Macaca mulatta; conditions: rhesus monkey, in vivo
[17] = Half life in monkey at 3 mg/kg, po and 1 mg/kg, iv; type: ADME, organism-based, Macaca mulatta; conditions: rhesus monkey, in vivo
[18] = Clearance in monkey at 3 mg/kg, po and 1 mg/kg, iv; type: ADME, organism-based, Macaca mulatta; conditions: rhesus monkey, in vivo
[19] = Plasma concentration in mouse at 3 mg/kg, sc after 30 mins; type: ADME, organism-based; design: dose 3 mg/kg, route subcutaneous
Brain [20] = experiment: Drug level in mouse brain at 3 mg/kg, sc after 30 mins; type: ADME, organism-based; design: dose 3 mg/kg, route subcutaneous; conditions: in vivo, 0.5 h
[21] = Inhibition of adrenergic alpha1 receptor at 10 uM
[22] = biological target: T2, Alpha-1D adrenergic receptor (Homo sapiens) (UniProt P25100); experiment: Inhibition of adrenergic Alpha-1D receptor at 10 uM
T2 sequence (whole entry): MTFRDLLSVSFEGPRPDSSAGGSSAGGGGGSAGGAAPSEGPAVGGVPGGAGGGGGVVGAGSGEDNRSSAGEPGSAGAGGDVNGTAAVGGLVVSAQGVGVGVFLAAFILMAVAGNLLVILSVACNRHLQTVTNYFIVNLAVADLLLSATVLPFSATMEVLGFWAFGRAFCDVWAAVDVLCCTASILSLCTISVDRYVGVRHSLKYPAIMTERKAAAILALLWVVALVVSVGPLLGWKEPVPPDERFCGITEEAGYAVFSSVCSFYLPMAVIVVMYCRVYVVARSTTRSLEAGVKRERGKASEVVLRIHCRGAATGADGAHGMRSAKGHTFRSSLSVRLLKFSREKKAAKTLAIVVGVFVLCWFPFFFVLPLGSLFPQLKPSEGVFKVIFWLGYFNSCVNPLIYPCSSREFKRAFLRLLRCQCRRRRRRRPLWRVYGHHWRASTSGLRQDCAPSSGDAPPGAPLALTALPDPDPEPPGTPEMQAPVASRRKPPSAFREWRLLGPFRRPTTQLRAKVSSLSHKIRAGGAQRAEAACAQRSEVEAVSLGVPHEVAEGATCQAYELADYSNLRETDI

[23] = biological target: Cannabinoid receptor 2 (Homo sapiens) (UniProt P34972); experiment: Inhibition of CB2 receptor at 10 uM
[24] = biological target: Histamine H3 receptor (Homo sapiens) (UniProt Q9Y5N1); experiment: Inhibition of histamine H3 receptor at 10 uM
[25] = biological target: T3, High affinity choline transporter 1 (Homo sapiens) (UniProt Q9GZV3); experiment: Inhibition of choline transporter at 10 uM
T3 sequence (whole entry): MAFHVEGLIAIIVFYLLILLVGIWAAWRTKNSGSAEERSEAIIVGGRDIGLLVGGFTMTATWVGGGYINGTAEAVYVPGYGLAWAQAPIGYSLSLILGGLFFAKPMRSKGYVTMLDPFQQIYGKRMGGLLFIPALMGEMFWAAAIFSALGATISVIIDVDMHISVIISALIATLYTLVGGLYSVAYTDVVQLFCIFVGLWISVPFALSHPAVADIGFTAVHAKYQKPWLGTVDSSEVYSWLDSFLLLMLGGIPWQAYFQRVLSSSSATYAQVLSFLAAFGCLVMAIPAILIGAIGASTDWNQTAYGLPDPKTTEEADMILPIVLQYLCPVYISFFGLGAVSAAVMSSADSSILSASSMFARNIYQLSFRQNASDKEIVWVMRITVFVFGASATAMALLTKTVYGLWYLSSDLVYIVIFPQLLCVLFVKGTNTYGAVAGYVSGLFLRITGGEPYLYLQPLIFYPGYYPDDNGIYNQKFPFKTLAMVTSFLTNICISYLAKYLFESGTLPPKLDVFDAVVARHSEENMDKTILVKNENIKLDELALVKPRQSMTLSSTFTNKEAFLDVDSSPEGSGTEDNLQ

[26] = Cmax in dog at 10 mg/kg, iv; type: ADME, organism-based, Canis lupus familiaris; design: dose 10 mg/kg, route intravenous; conditions: in vivo
Canis familiaris = experiment: Toxic effect in anesthetized dog assessed as incidence of cardiovascular events at 10 mg/kg, iv; type: toxicity, organism-based, Canis lupus familiaris; design: dose 10 mg/kg, route intravenous; conditions: in vivo
Rattus norvegicus = experiment: Antihyperalgesic activity in rat assessed as inhibition of carrageenan-induced hyperalgesia at 30 mg/kg, sc after 1 hr; type: functional, organism-based; design: dose 30 mg/kg
Method in brief: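 Rats received carrageenin (0.15 ml, 3%) by intraplantar injection 3 h before testing. Compound was given sc, and testing followed 1 h later. Responses to a noxious mechanical stimulus were scored, with significance set at P < 0.05.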

[27] = biological target: Delta-type opioid receptor (Homo sapiens, UniProt P41143); experiment: Displacement of [3H]naltrindole from human delta opioid receptor expressed in CHO cells
Nociceptin receptor [28] = biological target: T1, Nociceptin receptor; experiment: Displacement of [125I]Tyr14-NC/OFQ from ORL1 receptor

Voltage-gated inwardly rectifying potassium channel KCNH2, sequence (Q12809 whole entry): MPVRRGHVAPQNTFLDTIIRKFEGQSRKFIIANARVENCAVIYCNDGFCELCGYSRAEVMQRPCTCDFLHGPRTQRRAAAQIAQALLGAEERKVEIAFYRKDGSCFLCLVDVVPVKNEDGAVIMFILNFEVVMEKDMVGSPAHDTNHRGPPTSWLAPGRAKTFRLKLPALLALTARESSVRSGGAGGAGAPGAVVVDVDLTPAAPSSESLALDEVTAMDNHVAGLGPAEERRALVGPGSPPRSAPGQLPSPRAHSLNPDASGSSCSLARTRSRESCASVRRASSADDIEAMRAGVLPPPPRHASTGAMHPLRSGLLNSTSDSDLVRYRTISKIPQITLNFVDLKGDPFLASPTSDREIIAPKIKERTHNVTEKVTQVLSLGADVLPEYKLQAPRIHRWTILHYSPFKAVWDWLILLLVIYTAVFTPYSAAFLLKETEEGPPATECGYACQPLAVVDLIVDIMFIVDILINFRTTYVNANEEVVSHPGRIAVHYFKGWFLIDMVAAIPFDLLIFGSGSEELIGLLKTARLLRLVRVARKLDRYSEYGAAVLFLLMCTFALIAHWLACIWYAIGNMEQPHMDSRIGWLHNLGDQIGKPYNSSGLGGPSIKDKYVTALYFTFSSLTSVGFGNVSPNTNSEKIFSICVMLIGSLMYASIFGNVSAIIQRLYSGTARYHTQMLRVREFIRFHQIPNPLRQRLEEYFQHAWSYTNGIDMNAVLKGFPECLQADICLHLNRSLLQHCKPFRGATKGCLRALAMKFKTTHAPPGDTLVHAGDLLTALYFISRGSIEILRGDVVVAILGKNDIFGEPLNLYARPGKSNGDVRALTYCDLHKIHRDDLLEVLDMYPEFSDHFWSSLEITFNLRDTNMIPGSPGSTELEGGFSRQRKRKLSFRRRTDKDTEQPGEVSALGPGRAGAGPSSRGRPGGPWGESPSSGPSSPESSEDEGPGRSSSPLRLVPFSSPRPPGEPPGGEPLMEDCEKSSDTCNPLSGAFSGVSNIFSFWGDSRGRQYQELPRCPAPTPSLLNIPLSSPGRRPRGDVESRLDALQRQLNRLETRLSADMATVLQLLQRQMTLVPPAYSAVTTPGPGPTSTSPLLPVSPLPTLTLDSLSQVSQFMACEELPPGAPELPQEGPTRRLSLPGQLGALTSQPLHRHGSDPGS
T1 sequence (P41146 whole entry): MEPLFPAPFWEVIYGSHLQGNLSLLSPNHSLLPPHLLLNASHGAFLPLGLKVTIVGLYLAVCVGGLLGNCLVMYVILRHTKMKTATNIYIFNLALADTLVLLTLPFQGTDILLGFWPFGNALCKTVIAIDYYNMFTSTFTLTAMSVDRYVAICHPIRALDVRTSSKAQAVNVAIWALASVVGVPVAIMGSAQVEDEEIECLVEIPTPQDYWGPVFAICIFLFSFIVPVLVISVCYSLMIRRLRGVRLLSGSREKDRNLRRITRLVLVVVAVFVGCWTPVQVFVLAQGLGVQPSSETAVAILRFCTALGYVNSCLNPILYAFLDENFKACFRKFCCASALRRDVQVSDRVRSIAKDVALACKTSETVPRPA
Cannabinoid receptor 2 (Homo sapiens), sequence (P34972 whole entry): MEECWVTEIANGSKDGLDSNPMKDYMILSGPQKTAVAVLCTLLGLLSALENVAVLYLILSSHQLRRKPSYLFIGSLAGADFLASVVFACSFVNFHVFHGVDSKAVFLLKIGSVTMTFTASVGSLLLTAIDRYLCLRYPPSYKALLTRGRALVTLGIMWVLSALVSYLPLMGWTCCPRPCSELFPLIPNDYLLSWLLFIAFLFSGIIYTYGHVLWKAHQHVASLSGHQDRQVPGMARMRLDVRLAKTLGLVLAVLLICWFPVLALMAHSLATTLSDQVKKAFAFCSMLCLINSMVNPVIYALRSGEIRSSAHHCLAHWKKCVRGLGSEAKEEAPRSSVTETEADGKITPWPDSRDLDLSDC
Delta-type opioid receptor, sequence (P41143 whole entry): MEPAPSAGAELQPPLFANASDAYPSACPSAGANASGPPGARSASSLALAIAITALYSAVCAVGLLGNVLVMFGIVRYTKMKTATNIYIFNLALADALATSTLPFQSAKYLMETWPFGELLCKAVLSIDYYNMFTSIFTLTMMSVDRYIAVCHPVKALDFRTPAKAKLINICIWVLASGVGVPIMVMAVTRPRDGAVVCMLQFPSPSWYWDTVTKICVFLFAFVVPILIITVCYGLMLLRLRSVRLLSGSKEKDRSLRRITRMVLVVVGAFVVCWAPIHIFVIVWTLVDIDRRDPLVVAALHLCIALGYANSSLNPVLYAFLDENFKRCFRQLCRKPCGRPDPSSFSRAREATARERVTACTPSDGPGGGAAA
Mu-type opioid receptor, sequence (P35372 whole entry): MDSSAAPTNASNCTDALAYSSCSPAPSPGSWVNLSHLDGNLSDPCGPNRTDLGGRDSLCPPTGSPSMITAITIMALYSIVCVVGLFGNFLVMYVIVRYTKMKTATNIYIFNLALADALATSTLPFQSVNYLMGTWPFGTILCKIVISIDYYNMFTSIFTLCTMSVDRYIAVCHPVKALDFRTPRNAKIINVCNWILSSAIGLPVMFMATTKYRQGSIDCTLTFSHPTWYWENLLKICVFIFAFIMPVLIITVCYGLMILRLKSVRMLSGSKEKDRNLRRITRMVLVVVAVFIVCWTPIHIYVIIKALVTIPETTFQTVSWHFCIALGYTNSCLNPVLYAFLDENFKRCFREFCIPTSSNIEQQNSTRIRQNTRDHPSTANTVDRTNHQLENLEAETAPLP
Kappa-type opioid receptor, sequence (P41145 whole entry): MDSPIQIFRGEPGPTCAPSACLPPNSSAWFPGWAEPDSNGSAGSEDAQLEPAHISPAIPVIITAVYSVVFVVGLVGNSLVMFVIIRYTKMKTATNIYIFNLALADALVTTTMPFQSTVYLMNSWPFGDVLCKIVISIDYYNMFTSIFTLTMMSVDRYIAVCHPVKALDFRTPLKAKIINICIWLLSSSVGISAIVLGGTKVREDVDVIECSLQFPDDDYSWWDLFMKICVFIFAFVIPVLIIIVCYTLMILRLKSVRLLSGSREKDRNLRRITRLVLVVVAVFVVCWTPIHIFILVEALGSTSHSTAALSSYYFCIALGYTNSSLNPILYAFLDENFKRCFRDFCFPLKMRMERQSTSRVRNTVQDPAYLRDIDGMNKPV
Histamine H3 receptor (Homo sapiens), sequence (Q9Y5N1 whole entry): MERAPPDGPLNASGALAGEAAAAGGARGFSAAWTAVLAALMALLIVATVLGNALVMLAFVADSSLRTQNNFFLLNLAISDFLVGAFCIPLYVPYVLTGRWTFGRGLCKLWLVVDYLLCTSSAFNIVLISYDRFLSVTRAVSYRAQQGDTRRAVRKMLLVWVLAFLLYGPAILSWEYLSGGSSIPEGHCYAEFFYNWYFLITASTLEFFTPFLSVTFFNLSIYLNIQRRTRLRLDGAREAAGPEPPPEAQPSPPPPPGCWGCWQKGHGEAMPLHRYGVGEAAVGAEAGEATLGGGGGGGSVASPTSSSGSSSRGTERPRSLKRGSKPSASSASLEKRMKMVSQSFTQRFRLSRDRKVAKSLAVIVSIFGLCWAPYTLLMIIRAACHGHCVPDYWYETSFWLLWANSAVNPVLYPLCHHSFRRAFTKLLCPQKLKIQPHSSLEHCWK

concentration at 1 h [1]: 4.56 µM
Drug uptake (Brain [2]): 0.38 nmol/g
Kp at 1 h [3]: 0.09
Compound: CCN1CCN(c2cc3[nH]c(S[C@]4(C)CC[C@@H](N(C)C(C)=O)CC4)nc3cc2Cl)CC1

Kp at 0.5 h [4]: 2.02
IC50 (Nociceptin receptor [5]): 1.3 nM
logD [7]: 3.1
remaining at 0.5 h, 1 µM [8]: 82%
IC50 (Mu-type opioid receptor): > 10000 nM
IC50 [9]: 1400 nM
bioavailability [10]: 15%
half-life [11]: 0.62 h
clearance [12]: 77 mL/min/kg
bioavailability [13]: 38%
half-life [14]: 3.5 h
clearance [15]: 34 mL/min/kg
bioavailability [16]: 8%
half-life [17]: 4 h
clearance [18]: 22 mL/min/kg
concentration at 0.5 h [19]: 1.08 µM
Drug uptake (Brain [20]): 2.21 nmol/g
inhibition [21]: 72%
inhibition [22]: 74%
inhibition [23]: 73%
inhibition [24]: 50%
inhibition [25]: 62%
Cmax [26]: 10.7 µM
IC50 [27]: > 10000 nM
Compound: CCN1CCN(c2cc3[nH]c(C(=O)[C@]4(C)CC[C@@](C)(O)CC4)nc3cc2Cl)CC1
IC50 [6]: 20000 nM
Activity (Canis familiaris): Non-toxic
Activity (Rattus norvegicus): Active

IC50 (Nociceptin receptor [28]): 0.8 nM
IC50 (Nociceptin receptor [5]): 2.4 nM
logD [7]: 3.6
remaining at 0.5 h, 1 µM [8]: 57%
Compound: CCN1CCN(c2cc3[nH]c(C(=O)[C@]4(CC)CC[C@@](C)(O)CC4)nc3cc2Cl)CC1

IC50 (Nociceptin receptor [28]): 5.7 nM
IC50 (Nociceptin receptor [5]): 7.5 nM
logD [7]: 3.7
remaining at 0.5 h, 1 µM [8]: 74%
Compound: CCN1CCN(c2cc3[nH]c(C(=O)[C@]4(C)CC[C@@H](NC(=O)OC)CC4)nc3cc2Cl)CC1
IC50 [6]: 4900 nM

IC50 (Nociceptin receptor [28]): 27 nM
Compound: CCN1CCN(c2cc3[nH]c(C(=O)[C@]4(C)CC[C@](C)(O)CC4)nc3cc2Cl)CC1
IC50 [6]: 3100 nM

IC50 (Nociceptin receptor [28]): 9.9 nM
IC50 (Nociceptin receptor [5]): 38 nM
logD [7]: 3
Compound: CCN1CCN(c2cc3[nH]c(C(=O)C4(C)CCC(=O)CC4)nc3cc2Cl)CC1
IC50 [6]: 8500 nM

concentration at 1 h [1]: 22.2 µM
Drug uptake (Brain [2]): 1.11 nmol/g
Kp at 1 h [3]: 0.05
Compound: CCN1CCN(c2cc3[nH]c(S[C@]4(C)CC[C@@H](NC(=O)OC)CC4)nc3cc2Cl)CC1

IC50 (Nociceptin receptor [28]): 2 nM
IC50 (Nociceptin receptor [5]): 5.3 nM
logD [7]: 3.1
remaining at 0.5 h, 1 µM [8]: 71%
Compound: CCN1CCN(c2cc3[nH]c(C(=O)[C@]4(C)CC[C@@H](NC(=O)OC)CC4)nc3cc2C)CC1
IC50 [6]: 3000 nM
